Test results as given in publication PMC11532418 (Scientific Reports, 2024).

Key:
DPP4 enzyme [1] = target: T1, DPP4 enzyme (Homo sapiens, UniProt P27487); experiment: biochemical; conditions: read-out: % DPP4 Enzyme Inhibition, at 20 µM
NIH/3T3 = experiment: MTT cytotoxic bioassay on normal cell line; format: cell-based; conditions: Mus musculus, NIH3T3, 72 h, read-out: IC50 ± SD
In short: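 NIH/3T3 fibroblasts were grown in high-glucose DMEM with 10% FBS and 1% penicillin-streptomycin under humidified 5% CO2. 1.0 × 10^4 cells/well were precultured for 16 h, then exposed for 72 h in fresh medium (reference drug at 1–200 µM). MTT (0.50 mg/ml final) was added for 4 h, and formazan was dissolved in DMSO. A570 − A630 gave % viability. IC50 is mean ± SD of three independent experiments.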

DPP4 enzyme [2] = target: T1, DPP4 enzyme; experiment: Kinetic study of DPP4 inhibition; format: biochemical
In short: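 DPP4 inhibition kinetics with fluorogenic substrate H-Gly-Pro-AMC at different substrate-to-enzyme concentration ratios, test compound at four concentrations (0.5, 5, 25 and 50 µM). Double-reciprocal plots of 1/velocity vs 1/[substrate] fitted by weighted least squares, assuming velocity variance is a constant percentage of v. Lineweaver–Burk slopes were replotted against inhibitor concentration, and Ki was taken as the negative X-axis intercept.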

T1 sequence (P27487 whole entry): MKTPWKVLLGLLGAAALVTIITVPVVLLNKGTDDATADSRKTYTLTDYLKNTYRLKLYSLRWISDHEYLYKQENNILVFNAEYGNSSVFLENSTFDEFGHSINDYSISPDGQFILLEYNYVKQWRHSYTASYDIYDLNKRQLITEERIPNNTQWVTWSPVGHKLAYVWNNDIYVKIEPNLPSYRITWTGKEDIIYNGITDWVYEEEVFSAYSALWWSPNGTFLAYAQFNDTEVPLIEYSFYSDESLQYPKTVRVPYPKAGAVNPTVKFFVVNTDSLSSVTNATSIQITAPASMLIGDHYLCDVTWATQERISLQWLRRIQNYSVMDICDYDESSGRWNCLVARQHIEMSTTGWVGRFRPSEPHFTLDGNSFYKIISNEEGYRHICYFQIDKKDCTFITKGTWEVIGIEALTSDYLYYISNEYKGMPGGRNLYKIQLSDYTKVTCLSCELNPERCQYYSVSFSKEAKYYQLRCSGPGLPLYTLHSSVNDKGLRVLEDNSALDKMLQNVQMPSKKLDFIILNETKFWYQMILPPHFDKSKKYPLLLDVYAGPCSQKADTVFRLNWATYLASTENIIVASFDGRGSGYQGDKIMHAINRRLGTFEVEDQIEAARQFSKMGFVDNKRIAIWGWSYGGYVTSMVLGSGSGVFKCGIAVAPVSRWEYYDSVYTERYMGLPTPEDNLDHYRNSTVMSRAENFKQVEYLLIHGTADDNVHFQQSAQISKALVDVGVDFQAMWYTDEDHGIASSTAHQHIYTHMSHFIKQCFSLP

Row | SMILES | IC50 (NIH/3T3) | also measured
1 | Cn1c(=O)cc(N2CCC(N)CC2)n(Cc2nc3ccccc3c(=O)n2-c2ccc(Cl)cc2)c1=O [9c, 6-(4-Aminopiperidin-1-yl)-1-((3-(4-chlorophenyl)-4-oxo-3,4-dihydroquinazolin-2-yl)methyl)-3-methylpyrimidine-2,4(1 H,3 H)-dione] | 72.2 ± 3.91 µM | inhibition at 20 µM (DPP4 enzyme [1]): > 50%
2 | Cn1c(=O)cc(N2CCC(N)CC2)n(Cc2nc3ccc(Br)cc3c(=O)n2-c2ccccc2)c1=O [9g, 6-(4-Aminopiperidin-1-yl)-1-((6-bromo-4-oxo-3-phenyl-3,4-dihydroquinazolin-2-yl)methyl)-3-methylpyrimidine-2,4(1 H,3 H)-dione] | 102 ± 4.05 µM | –
3 | Cn1c(=O)cc(N2CCC(N)CC2)n(Cc2nc3ccc(Br)cc3c(=O)n2-c2ccc(Cl)cc2)c1=O [9i, 6-(4-Aminopiperidin-1-yl)-1-((6-bromo-3-(4-chlorophenyl)-4-oxo-3,4-dihydroquinazolin-2-yl)methyl)-3-methylpyrimidine-2,4(1 H,3 H)-dione] | 76.9 ± 2.58 µM | Ki (DPP4 enzyme [2]): 12 µM; type of inhibition (DPP4 enzyme [2]; Lineweaver-Burk plot): competitive
4 | Cn1c(=O)cc(N2CCC(N)CC2)n(Cc2nc3ccccc3c(=O)n2-c2ccc(F)cc2)c1=O [9b, 6-(4-Aminopiperidin-1-yl)-1-((3-(4-fluorophenyl)-4-oxo-3,4-dihydroquinazolin-2-yl)methyl)-3-methylpyrimidine-2,4(1 H,3 H)-dione] | 62.9 ± 1.98 µM | –
5 | Cn1c(=O)cc(N2CCC(N)CC2)n(Cc2nc3ccc(Br)cc3c(=O)n2-c2cccc(Br)c2)c1=O [9l, 6-(4-Aminopiperidin-1-yl)-1-((6-bromo-3-(3-bromophenyl)-4-oxo-3,4-dihydroquinazolin-2-yl)methyl)-3-methylpyrimidine-2,4(1 H,3 H)-dione] | 78.1 ± 2.95 µM | –
6 | Cn1c(=O)cc(N2CCC(N)CC2)n(Cc2nc3ccccc3c(=O)n2-c2cccc(C(F)(F)F)c2)c1=O [9e, 6-(4-Aminopiperidin-1-yl)-3-methyl-1-((4-oxo-3-(3-(trifluoromethyl)phenyl)-3,4-dihydroquinazolin-2-yl)methyl)pyrimidine-2,4(1 H,3 H)-dione] | 81.5 ± 5.94 µM | –
7 | N[C@@H](CC(=O)N1CCn2c(nnc2C(F)(F)F)C1)Cc1cc(F)c(F)cc1F [Sitagliptin, reference compound] | 111 ± 5.85 µM | –
8 | Cc1ccc(-n2c(Cn3c(N4CCC(N)CC4)cc(=O)n(C)c3=O)nc3ccccc3c2=O)cc1 [9d, 6-(4-Aminopiperidin-1-yl)-3-methyl-1-((4-oxo-3-(p-tolyl)-3,4-dihydroquinazolin-2-yl)methyl)pyrimidine-2,4(1 H,3 H)-dione] | 39.3 ± 1.05 µM | –
9 | Cn1c(=O)cc(N2CCC(N)CC2)n(Cc2nc3ccccc3c(=O)n2-c2ccccc2)c1=O [9a, 6-(4-Aminopiperidin-1-yl)-3-methyl-1-((4-oxo-3-phenyl-3,4-dihydroquinazolin-2-yl)methyl)pyrimidine-2,4(1 H,3 H)-dione] | 88.1 ± 3.22 µM | –
10 | Cn1c(=O)cc(N2CCC(N)CC2)n(Cc2nc3ccccc3c(=O)n2-c2ccc(F)c(Cl)c2)c1=O [9f, 6-(4-Aminopiperidin-1-yl)-1-((3-(3-chloro-4-fluorophenyl)-4-oxo-3,4-dihydroquinazolin-2-yl)methyl)-3-methylpyrimidine-2,4(1 H,3 H)-dione] | 43.4 ± 1.02 µM | –
11 | Cn1c(=O)cc(N2CCC(N)CC2)n(Cc2nc3ccc(Br)cc3c(=O)n2-c2ccc(Br)cc2)c1=O [9j, 6-(4-Aminopiperidin-1-yl)-1-((6-bromo-3-(4-bromophenyl)-4-oxo-3,4-dihydroquinazolin-2-yl)methyl)-3-methylpyrimidine-2,4(1 H,3 H)-dione] | 91 ± 1.98 µM | inhibition at 20 µM (DPP4 enzyme [1]): > 50%
12 | Cn1c(=O)cc(N2CCC(N)CC2)n(Cc2nc3ccc(Br)cc3c(=O)n2-c2ccc(F)cc2)c1=O [9h, 6-(4-Aminopiperidin-1-yl)-1-((6-bromo-3-(4-fluorophenyl)-4-oxo-3,4-dihydroquinazolin-2-yl)methyl)-3-methylpyrimidine-2,4(1 H,3 H)-dione] | 89.7 ± 3.76 µM | –
13 | Cn1c(=O)cc(N2CCC(N)CC2)n(Cc2nc3ccc(Br)cc3c(=O)n2-c2cccc(F)c2)c1=O [9k, 6-(4-Aminopiperidin-1-yl)-1-((6-bromo-3-(3-fluorophenyl)-4-oxo-3,4-dihydroquinazolin-2-yl)methyl)-3-methylpyrimidine-2,4(1 H,3 H)-dione] | 68.4 ± 3.01 µM | –
